Assay outcomes: PubChem, several laboratories
The list is not random: actives were taken first. Their share in the collection is about 9.6%.
TNAP inh hiacc – human TNAP enzyme inhibitors, primary screen, biochemical, luminescent, high phosphate acceptor level, uHTS | actives 0.03% (n = 200,000) | Alkaline phosphatase, tissue-nonspecific isozyme (Homo sapiens), P05186 | purified TNAP, CDP-star luminescence, 1 M DEA | inhibition, % at 20 µM;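 active = over 50% inhibition of tissue-nonspecific alkaline phosphatase at 20 µM in the single-dose screen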
Target sequence (P05186 whole entry, looked up): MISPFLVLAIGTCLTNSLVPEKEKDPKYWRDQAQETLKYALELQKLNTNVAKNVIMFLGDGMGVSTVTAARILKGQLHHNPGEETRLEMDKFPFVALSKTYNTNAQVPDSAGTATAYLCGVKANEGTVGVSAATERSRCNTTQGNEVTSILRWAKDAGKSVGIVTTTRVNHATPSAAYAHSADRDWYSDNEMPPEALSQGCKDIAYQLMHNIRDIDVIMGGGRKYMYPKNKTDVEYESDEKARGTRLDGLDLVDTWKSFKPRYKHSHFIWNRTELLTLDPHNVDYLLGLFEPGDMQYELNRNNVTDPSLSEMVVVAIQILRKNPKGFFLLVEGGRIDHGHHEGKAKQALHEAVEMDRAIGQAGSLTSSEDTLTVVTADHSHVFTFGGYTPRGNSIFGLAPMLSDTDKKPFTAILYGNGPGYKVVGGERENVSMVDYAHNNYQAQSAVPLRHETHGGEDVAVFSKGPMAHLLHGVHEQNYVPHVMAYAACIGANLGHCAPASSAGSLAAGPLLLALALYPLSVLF
TNAP act hiacc – TNAP activators at high phosphate acceptor level, primary screen, biochemical, luminescence, uHTS; Alkaline phosphatase, tissue-nonspecific isozyme (Homo sapiens), P05186; 200,000 tested, under 10 active; purified TNAP, CDP-star luminescence, 1 M DEA, 30 min; hits give high values; 0 = EDTA background, 1 = DMSO-only activity; activation factor at 20 µM;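 active = activation factor at least 2 at 20 µM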
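Dosing: 20 µM single point. System: human TNAP. Amount: TNAP 1/800 final. Incubation: 30 min, room temperature. Read-out: TNAP activation factor scaled between EDTA and DMSO control wells. Signal: luminescence from CDP-star hydrolysis. Medium: 1 M DEA, pH 9.8, Mg2+, Zn2+. Control set: EDTA negative control, DMSO positive control.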
TNAP inh no acc – human TNAP enzyme inhibitors, primary screen, biochemical, luminescent, no phosphate acceptor, uHTS | Alkaline phosphatase, tissue-nonspecific isozyme (Homo sapiens), P05186 | purified TNAP, CDP-star luminescence, 30 min | inhibition, % at 20 µM | actives 0.26% (n = 200,000);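 active = tissue-nonspecific alkaline phosphatase inhibition above about 50% at 20 µM in the single-dose screen, limit read from the data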
PTEN del growth – growth suppression of PTEN-null HCT116, primary screen, cell-based, CellTiter-Glo; HCT116 PTEN-null viability, 60 h; hits give low values; viability, % at 10 µM; actives 1.2% (n = 140,000); AID 827, 2007;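 active = viability at or below a set limit, 4 SD under the median of all tested compounds, cut at about 3.7% in these data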;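 note: PTEN knockout HCT116 line with beta catenin targeted HCT116 as companion control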
bCat KO growth – primary screen for growth suppressors in beta-catenin knockout HCT116 cells (colon tumor, human); AID 818, 2007; actives 1.5% (n = 140,000); HCT116 beta-catenin knockout viability, CellTiter-Glo, 60 h; hits give low values; viability, % at 10 µM;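 active = viability at or under a set limit, the compound median less 4 SD, cut at about 6% in these data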
L major viab – Leishmania major promastigote growth inhibition, primary screen. Leishmania major promastigotes, resazurin fluorescence viability. inhibition, % at 10 µM. actives 9% (n = 200,000). AID 1063, 2008; in the data active = inhibition above about 50%;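 note: promastigotes grown with compound for 44 hours at 28 °C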
Lmaj promast 1uM – Leishmania major promastigote growth inhibition, confirmation, 1 µM repeat of primary hits; shares compounds with L major viab; L. major promastigote growth, resazurin fluorescence, 48 h; inhibition, % at 1 µM; actives 13% (n = 1,100); AID 1258, 2008;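 active = inhibition above about 50% in both repeat tests, limit read from the data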
Of the large screens only hits and unclear results are named; the others gave an inactive call (follow-up assays come after a bar, where shown).

O=C1C2CCCCN2C(=O)N1CCCCN1CCN(c2ccc([N+](=O)[O-])cc2)CC1 (stereo not given)	none
COCCn1c(C)cc(C(=O)CSc2cc(C)c3ccccc3n2)c1C	none
COC(=O)c1ccc2c(=O)n(CC3CCCO3)c(SCC(=O)Nc3ccccc3OC)nc2c1 (stereo not given)	none
Cc1cc(C)nc(SCC(=O)N/N=C\C(Br)=C\c2ccccc2)n1	none
Cc1ccc(S(=O)(=O)NC(C)(C)CSc2nnc(Nc3ccccc3)s2)cc1	L major viab 100 | Lmaj promast 1uM inactive
CCOC(=O)C1(N(CC)CC)Sc2cc(C)ccc2NC1=O (stereo not given)	L major viab 94 | Lmaj promast 1uM inactive
COc1ccc(CNC(C)(C)C)cc1Cl	none
S=c1sc2c(Cl)ncnc2n1-c1ccccc1	L major viab 87 (no result: PTEN del growth, bCat KO growth) | Lmaj promast 1uM inactive
COC(=O)c1ccc2c(c1)C(C)(C)C(/C=C/c1ccc(OC)c(OC)c1OC)=[N+]2C	PTEN del growth 0.6, bCat KO growth 4.9, L major viab 101 | Lmaj promast 1uM 101
COc1ccc(/C=C(/NC(=O)c2ccccc2)c2nc3ccccc3[nH]2)cc1OC	none
CC(=O)/C(C#N)=C1\NC(=O)C(Cc2ccc(C)c(C)c2)S1 (stereo not given)	none
CN(C)S(=O)(=O)c1ccc(NC(=O)c2c(F)cccc2Cl)cc1	none
O=C(N/N=C/c1ccc(OC(F)F)cc1OC(F)F)c1cccc(S(=O)(=O)N2CCOCC2)c1	none (no result: PTEN del growth, bCat KO growth)
Cc1cccc(S(=O)(=O)Nc2ccc(-c3cn4ccccc4n3)cc2)c1	none
Cc1noc(C)c1C(c1ccccc1)c1ccccc1	none
CS(=O)(=O)N1CCC(C(=O)N2CCN(c3ccccc3F)CC2)CC1	none (no result: PTEN del growth, bCat KO growth)
O=C1CN(c2ccc(Cl)cc2)C2(CCCCC2)S1	L major viab 66.5 | Lmaj promast 1uM inactive
Cc1ccc(NC(=O)NC(=O)N(C(C)C)S(C)(=O)=O)nc1	L major viab 77 | Lmaj promast 1uM inactive
COc1cccc(C(=O)N2CCN=C2SC)c1	none (no result: PTEN del growth, bCat KO growth)
Oc1ccc(C=Nc2cccc3ncccc23)c(O)c1	none
COc1ccccc1/C=N/NC(=O)c1cccc(NC(=O)c2ccccc2Cl)c1	none (no result: PTEN del growth, bCat KO growth)
CCN1/C(=C/C=C/c2oc3ccc4ccccc4c3[n+]2CC)Oc2ccc3ccccc3c21	TNAP act hiacc 2, L major viab 100.4 (no result: PTEN del growth, bCat KO growth) | Lmaj promast 1uM 101.2
COc1ccc(NC2=Nc3cccc4cccc2c34)cc1	L major viab 74 | Lmaj promast 1uM inactive
CC1(C(=O)NCc2ccccn2)C=CCN1C(=O)c1ccccc1 (stereo not given)	none
CCCCCCC1CC(CSC(=N)N)OC1=O (stereo not given)	L major viab 100 | Lmaj promast 1uM inactive
Cc1nnc(C)c2c(C)n(C(c3ccccc3)c3ccccc3)c(C)c12	L major viab 100 | Lmaj promast 1uM inactive
Cc1ccc(/C=N/c2sc3c(c2C(N)=O)CCCC3)o1	none (no result: PTEN del growth, bCat KO growth)
COC(=O)c1c(N2C(=O)CC(Sc3ccccc3C(=O)O)C2=O)sc2c1CCCC2 (stereo not given)	none (no result: PTEN del growth, bCat KO growth)
Cc1ccc(S(=O)(=O)N2CCCCC2)cc1C(=O)Nc1ncn[nH]1	none (no result: L major viab)
Cc1cc(C)c(C#N)c(SCC(=O)c2ccccc2)n1	L major viab 100 (no result: PTEN del growth, bCat KO growth) | Lmaj promast 1uM inactive
CC1CCCCC1NC(=O)C1CC=CCC1C(=O)O (stereo not given)	L major viab 54.6 | Lmaj promast 1uM inactive
CCc1ccc(C2NC(=S)NC3=C2C(=O)N(c2ccccc2OC)C(c2ccc(CC)cc2)N3)cc1 (stereo not given)	none
CCOc1ccc(-n2c(SCC(N)=O)nc3c([nH]c4ccccc43)c2=O)cc1	L major viab 68 | Lmaj promast 1uM inactive
CS(=O)(=O)c1ccc(S(=O)CC(=O)OCc2ccccc2)c([N+](=O)[O-])c1 (stereo not given)	L major viab 57.3 (no result: PTEN del growth, bCat KO growth) | Lmaj promast 1uM inactive
CC1(CCc2ccccc2)NC(=S)N(c2ccccc2)N1 (stereo not given)	L major viab 70 | Lmaj promast 1uM inactive
N#C/C(C(=O)N1CCCCC1)=C1/N=C(N)c2ccccc21	L major viab 61 | Lmaj promast 1uM inactive
C(=N\Nc1nc2ccccc2[nH]1)/c1ccccn1	L major viab 100 (no result: PTEN del growth, bCat KO growth) | Lmaj promast 1uM inactive
C=CCOc1ccc2c(c1)c(S(=O)(=O)c1ccc(C)cc1)cn2COC	L major viab 88 | Lmaj promast 1uM inactive
COc1ccc(OC(C)C(=O)NCCC2=CCCCC2)cc1 (stereo not given)	none (no result: PTEN del growth, bCat KO growth)
Cc1cc(C)n(-c2nc3ccccc3c(=O)n2OCC(=O)OCc2ccccc2)n1	PTEN del growth 2.8, bCat KO growth 4.7, L major viab 92 | Lmaj promast 1uM inactive
CCOc1ccc(S(=O)(=O)NC(C)(C)C)cc1-c1nc2c(C(C)(C)C)nn(C)c2c(=O)[nH]1	L major viab 71 | Lmaj promast 1uM inactive
C=CCN(C(=O)C1=NN(C2CCS(=O)(=O)C2)C(=O)CC1)c1nc(-c2ccc([N+](=O)[O-])cc2)cs1 (stereo not given)	none (no result: PTEN del growth, bCat KO growth)
COc1cccc2cc(C(C)OC(=O)Nc3ccc(C)cc3)oc12 (stereo not given)	none (no result: PTEN del growth, bCat KO growth)
Cc1ccc(C2N3CC4([N+](=O)[O-])CN2CC([N+](=O)[O-])(C3)C4(C)C)cc1 (stereo not given)	L major viab 65.4 | Lmaj promast 1uM inactive
CC1=CC(C)C2(CO)COC(c3ccc(O)cc3)C1C2C (stereo not given)	none (no result: PTEN del growth, bCat KO growth)
Oc1ccccc1-c1nc(/C=C/c2ccccc2)nn1-c1ccccc1	L major viab 98 | Lmaj promast 1uM inactive
CC(C)(C)c1cc(C(C)(C)C)cc(S(=O)(=O)CCc2ccccn2)c1	L major viab 60 | Lmaj promast 1uM inactive
CCCCCCCCn1cnc2c(N)c(C)c(C)cc21	L major viab 91 | Lmaj promast 1uM inactive
CC1=CC(C)C2(CO)COC(c3cccnc3)C1C2C (stereo not given)	L major viab 80 | Lmaj promast 1uM inactive
CC(=NC(C)C)C1=C(O)CCC1=O	none
COc1ccc(NC(=O)c2cccc(N3C(=O)NC4CC3(C)Oc3ccccc34)c2)cc1 (stereo not given)	L major viab 99.9 | Lmaj promast 1uM inactive
Fc1cccc(C2NN=C(c3ccccc3)S2)c1 (stereo not given)	none
C=CCC1(O)C(=O)N2C(=C1C(=O)OCC)c1ccc3ccccc3c1CC2(C)C (stereo not given)	L major viab 53 | Lmaj promast 1uM inactive
CN(C)c1cc(=O)n2c(n1)SCCC2	none
Cc1nnc(SCC(=O)NC2CCS(=O)(=O)C2)n1Cc1ccccc1 (stereo not given)	none (no result: PTEN del growth, bCat KO growth)
CN(c1ccccc1)P(=O)(N(C)c1ccccc1)N(C)c1ccccc1	L major viab 98 (no result: PTEN del growth, bCat KO growth) | Lmaj promast 1uM inactive
NS(=O)(=O)c1ccc(CCNC(=O)CSc2nc3ccsc3c(=O)n2C2CC2)cc1	none
